The values that follow come from ChEMBL document CHEMBL4699492, “Discovery of Novel Pyrazolo[3,4-b] Pyridine Derivatives with Dual Activities of Vascular Remodeling Inhibition and Vasodilation for the Treatment of Pulmonary Arterial Hypertension” (J Med Chem, 2020).

Series [1] is described as follows: Antiproliferative activity against HPASMC measured after 48 hrs under hypoxic condition by CCK8 assay. The class given is functional, tissue-based. The following applies: Homo sapiens, Pulmonary Artery Smooth Muscle Cells. In short, it runs like this: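 HPASMCs were grown in high-glucose D-MEM with 20% FBS, and HLF1 in D-MEM/F-12 (1:1) with 10% FBS. Cells were seeded for exponential growth, then exposed to a range of compound concentrations for 48 h at 37 °C under hypoxia (1% O2, 5% CO2, 94% N2). CCK-8 was added for 4 h and absorbance read at 490 nm. IC50 came from dose-response curves averaged over three independent experiments.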

Series [2] deals with Rattus norvegicus. Kind of series: In vivo inhibition of AMPK in Sprague-Dawley rat model of hypoxia-induced pulmonary artery hypertension assessed as reduction in ACC phosphorylation in lungs at 10 mg/kg, po administered daily for 2 weeks by Western blot analysis. The format is functional, organism-based. In short, it runs like this: (§1)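 Hypoxic PAH model in male SD rats (160-200 g) kept at 10% O2 for 4 weeks. Oral dosing at 10 mg/kg daily for 14 days, suspended in 0.5% CMC-Na; control and hypoxia groups received vehicle only. Lungs homogenized in RIPA with protease and phosphatase inhibitors. 30 µg protein run on 10% SDS-PAGE, then PVDF blotting, with β-actin as loading reference. Three independent runs.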

Series [3] in a line: Half life in Sprague-Dawley rat liver microsomes at 1.5 uM preincubated for 5 mins followed by NADPH addition and measured up to 45 mins by LC-MS/MS analysis. The format is ADME, Microsome. The following applies: time <=50 min. In outline:
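Liver microsomes (0.75 mg/mL), human or SD rat, in 0.1 M potassium phosphate pH 7.4 with 3.0 mM MgCl2 and 1.5 µM compound, run in duplicate. After 5 min preincubation at 37 °C, reaction started with 3 mM NADPH. Quenched at 0, 5, 15, 30 and 45 min with ice-cold acetonitrile containing internal standard. Ketanserin served as positive control and a no-NADPH buffer incubation as negative control. LC-MS/MS read-out.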

A short description of series [4]: Effect on total ACC level in lungs of Sprague-Dawley rat model of hypoxia-induced pulmonary artery hypertension at 10 mg/kg, po administered daily for 2 weeks by Western blot analysis. The following applies: in vivo, 336 h. The format is ADME, organism-based. In outline:
as §1

Series [5] is filed under the species Homo sapiens. Put plainly: Inhibition of CaMKKbeta phosphorylated recombinant human AMPK alpha1/beta1/gamma1 using 1-biotin as substrate incubated for 60 mins by HTRF assay. The note with it: time 1.0 hrs. In short, it runs like this: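 Kinase reaction with 0.16 µM STK substrate 1-biotin, 0.8 mmol DTT, 4 mmol MgCl2, 4 µM ATP and compound, started by adding 1 ng/µl CaMKKβ-prephosphorylated AMPK (α1β1γ1). Ran 1 h at 37 °C, then Eu3+-cryptate STK antibody plus 57.5 nmol/L XL-665 for 1 h at room temperature. Activity read as the 665/620 ratio ×10000. Curves averaged from three independent experiments.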

Series [6] relates to Pulmonary Artery Smooth Muscle Cells. Kind of series: Stimulation of sGC in HPASMC assessed as increase in intracellular cGMP level at 100 uM measured after 1 hr in presence of PDE5 inhibitor IBMX and sGC inhibitor ODQ by cGMP-d2/europium cryptate reagent based HTRF assay. The note with it: Homo sapiens. The format is tissue-based. In short, it runs like this: (§2)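 HPASMCs were suspended at 100,000 cells/mL in PBS with 0.2% BSA, with or without 10 µM ODQ. Compounds were added as a 6-point, 10-fold dilution series; the top 2× stock was 200 µM. Incubation was 1 h at room temperature, in triplicate. cGMP-d2 in lysis buffer and europium cryptate were then added for 1 h before HTRF reading. Three independent experiments.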

Series [7] has the same test system. Put plainly: Stimulation of sGC in HPASMC assessed as increase in intracellular cGMP level measured after 1 hr in absence of PDE5 inhibitor IBMX and presence of sGC inhibitor ODQ by cGMP-d2/europium cryptate reagent based HTRF assay. The format is tissue-based. The following applies: Homo sapiens, filed as activator. In outline:
as §2

In series [8] the target is AMP-activated protein kinase, AMPK (Homo sapiens) (UniProt P54646+O43741+P54619+Q9UGJ0+Q9Y478+Q13131+Q9UGI9). Kind of series: Inhibition of AMPK in hypoxia-induced HLF1 cells assessed as reduction in cell migration measured after 24 hrs by wound healing assay. The class given is cell-based. The following applies: dose microM 5-10, time 24.0 hrs. In short, it runs like this: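 Wound-healing assay. 5 × 10^4 cells were seeded per well and grown 24 h to near confluence. The monolayer was scratched with a pipette tip and washed with PBS. Cells were then kept in 1% FBS medium with TGF-β (10 ng/mL) or under hypoxia (1% O2, 5% CO2, 94% N2), alone or with compound. Migration ran 24 h at 37 °C, imaged at 0 and 24 h. Mean ± SD from three independent experiments.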

Series [9] deals with Pulmonary Artery Smooth Muscle Cells. Put plainly: Stimulation of sGC in HPASMC assessed as increase in intracellular cGMP level measured after 1 hr in presence of […] IBMX by cGMP-d2/europium cryptate reagent based HTRF assay. The class given is tissue-based. The following applies: Homo sapiens, filed as activator. In short, it runs like this:
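HPASMCs at 100 000 cells/mL in PBS with 1 mM IBMX and 0.2% BSA, with or without 10 µM ODQ. Exposed to a 6-point, 10-fold dilution series (top 200 µM, 2× stock) in triplicate for 1 h at room temperature. cGMP-d2 in lysis buffer and europium cryptate added, then 1 h at room temperature before HTRF reading. Three independent experiments averaged.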

Series [10] in a line: Antiproliferative activity against HLF1 cells assessed as reduction in TGFbeta-induced cell proliferation measured after 48 hrs by CCK8 assay. The format is functional, cell-based. The note with it: Homo sapiens, HLF1, 48 h. In short, it runs like this:
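HPASMCs grown in high-glucose D-MEM with 20% FBS and HLF1 in D-MEM/F-12 (1:1) with 10% FBS. Cells stimulated with TGF-β (10 ng/mL) at 37 °C, 5% CO2, then exposed to a concentration range for 48 h. CCK-8 added for 4 h and absorbance read at 490 nm. IC50 derived from the curves.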

Series [11] concerns Rattus norvegicus. Kind of series: Inhibition of vascular remodeling activity in Sprague-Dawley rat model of hypoxia-induced pulmonary artery hypertension assessed as reduction in Smad2 phosphorylation in lungs at 10 mg/kg, po administered daily for 2 weeks by Western blot analysis. The format is functional, organism-based. In short, it runs like this:
as §1

Series [12] can be described thus: Effect on total AMPK level in lungs of Sprague-Dawley rat model of hypoxia-induced pulmonary artery hypertension at 10 mg/kg, po administered daily for 2 weeks by Western blot analysis. The class given is ADME, organism-based. The note with it: in vivo, 336 h. In short, it runs like this: as §1
Series [13] can be described thus: Protein binding in human plasma. The class given is ADME, cell-free. The note with it: read-out: PPB (converted).
Series [14] is described as follows: Effect on total Smad2/3 level in lungs of Sprague-Dawley rat model of hypoxia-induced pulmonary artery hypertension at 10 mg/kg, po administered daily for 2 weeks by Western blot analysis. The class given is ADME, organism-based. The following applies: in vivo, 336 h. In outline: as §1
The test system of series [15] is Pulmonary Artery Smooth Muscle Cells. Put plainly: Stimulation of sGC in HPASMC assessed as increase in intracellular cGMP level measured after 1 hr in absence of PDE5 inhibitor IBMX and sGC inhibitor ODQ by cGMP-d2/europium cryptate reagent based HTRF assay. The following applies: Homo sapiens, filed as activator. The class given is tissue-based. In short, it runs like this: as §2

In series [16] the test system is Rattus norvegicus. Put plainly: In vivo stimulation of sGC in Sprague-Dawley rat model of hypoxia-induced pulmonary artery hypertension assessed as increase in phosphorylation levels of VASP in lungs at 10 mg/kg, po administered daily for 2 weeks by Western blot analysis. The class given is functional, organism-based.

The source made the active and inactive calls. The rule behind the calls is not given here.

For the compound `Cc1ccccc1COc1nc2c(cc1-c1nc(N)cc(N)n1)c(C)nn2-c1ccccc1`, the IC50 in [1] was determined as 20.8 µM; in [10], 38.5 µM. In addition, the inhibition entry in [2] and in series [11] was “Active” in each case. This compound yielded a half-life at 1.5 µM in series [3] of 10 min. For the same compound, the Activity result in series [4] is “Non-Toxic”; in series [9], “Dose-dependent effect”; in [12] it was “Non-Toxic”; in series [14], “Non-Toxic”. Besides, the inhibition result in series [5] and in series [8] was “Dose-dependent effect” in each case. Besides, in [6], the result was inactive. Also, the result in [7], in series [15] and in series [16] was Active. In addition, the fraction unbound in series [13] was 0.002.
